Laboratory results as given in ChEMBL document CHEMBL1687818, “Mechanistic studies of the inactivation of TEM-1 and P99 by NXL104, a novel non-beta-lactam beta-lactamase inhibitor” (Antimicrob Agents Chemother, 2010).

Legend:
[1] = Inhibition of beta-lactamase CTX-M-15 assessed as nitrocefin hydrolysis after 5 mins enzyme-compound preincubation
[2] = target: T1, Beta-lactamase (Enterobacter cloacae, UniProt P05364); experiment: Inhibition of Enterobacter cloacae beta-lactamase P99 after 5 seconds incubation with nitrocefin substrate by spectrophotometry
[3] = Inhibition of beta-lactamase SHV-4 assessed as nitrocefin hydrolysis after 5 mins enzyme-compound preincubation
Outline: (§1)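 Enzyme and inhibitor were preincubated 5 min at 37°C. The inhibitor was tested at 11 concentrations from 1 nM to 100 µM. Final enzyme concentrations were TEM-1 0.25 nM, CTX-M-15 0.35 nM, KPC-2 3 nM and SHV-4 6 nM. Nitrocefin was at 100 µM. Initial rates were read at 485 nm over the first minute. Each value is the mean of at least two independent experiments.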

[4] = Inhibition of beta-lactamase TEM-1 after 5 seconds incubation with nitrocefin substrate by spectrophotometry
Outline: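 Direct competition with reporter substrate at 37°C: inhibitor concentrations were premixed with 100 µM nitrocefin, and the reaction was started with 0.25 nM purified TEM-1. Nitrocefin hydrolysis was followed spectrophotometrically at 485 nm. Initial velocity over the first 5 s was compared with the no-inhibitor control, and KI was derived by equation 2. Means of at least two independent experiments.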

[5] = Inhibition of beta-lactamase TEM- 1 assessed as nitrocefin hydrolysis after 5 mins enzyme-compound preincubation; outline: as §1
[6] = target: T1, Beta-lactamase; experiment: Inhibition of Enterobacter cloacae beta-lactamase P99 assessed as nitrocefin hydrolysis after 5 mins enzyme-compound preincubation
[7] = Inhibition of beta-lactamase KPC-2 assessed as nitrocefin hydrolysis after 5 mins enzyme-compound preincubation; outline: as §1

T1 sequence (P05364 whole entry): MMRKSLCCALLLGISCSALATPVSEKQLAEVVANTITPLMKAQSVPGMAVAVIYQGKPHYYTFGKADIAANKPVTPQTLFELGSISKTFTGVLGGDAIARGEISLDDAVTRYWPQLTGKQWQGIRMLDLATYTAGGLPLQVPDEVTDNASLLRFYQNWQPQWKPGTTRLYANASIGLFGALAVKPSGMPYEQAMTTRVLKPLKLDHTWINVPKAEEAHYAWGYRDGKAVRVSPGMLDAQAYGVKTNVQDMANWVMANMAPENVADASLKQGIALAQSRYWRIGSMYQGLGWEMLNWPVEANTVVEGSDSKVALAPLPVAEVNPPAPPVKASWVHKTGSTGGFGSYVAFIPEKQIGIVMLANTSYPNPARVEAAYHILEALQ

Ki [2]	Ki [4]	IC50 [6]	Compound	IC50 [1]	IC50 [3]	IC50 [5]	IC50 [7]
7700 nM	260 nM	100 nM	NC(=O)[C@@H]1CC[C@@H]2CN1C(=O)N2OS(=O)(=O)O (relative stereo) [AVIBACTAM]	5 nM	3 nM	8 nM	170 nM
–	800 nM	–	O=C(O)[C@H]1/C(=C/CO)O[C@@H]2CC(=O)N21 [CLAVULANIC ACID]	–	4 nM	58 nM	> 100000 nM
–	–	–	CC1(C)[C@H](C(=O)O)N2C(=O)C[C@H]2S1(=O)=O [SULBACTAM]	230 nM	260 nM	1560 nM	57000 nM

Compound	Ki [2]	Ki [4]	IC50 [6]	IC50 [1]	IC50 [3]	IC50 [5]	IC50 [7]
C[C@]1(Cn2ccnn2)[C@H](C(=O)O)N2C(=O)C[C@H]2S1(=O)=O [TAZOBACTAM]	–	30 nM	–	6 nM	55 nM	32 nM	50000 nM
